# Results: ChEMBL document CHEMBL1649115, “Enhanced susceptibility to antifungal oligopeptides in yeast strains overexpressing ABC multidrug efflux pumps” (Antimicrob Agents Chemother, 2008)
# Residues, ends and D or L forms follow the SMILES beside them.
# Columns and labels:
# [1] = tested on: Saccharomyces cerevisiae; test: Antifungal activity against wild type Saccharomyces cerevisiae ATCC 9763 in YNPG medium containing 1 mg/ml […] after 24 hrs by microdilution method; type: functional; details: ATCC 9763, 24 h
# [2] = tested on: Saccharomyces cerevisiae; test: Antifungal activity against Saccharomyces cerevisiae AD12345678 in YNPG medium containing 1 mg/ml […] after 24 hrs by microdilution method; type: functional; details: AD12345678, 24 h
# [3] = tested on: Saccharomyces cerevisiae; test: Antifungal activity against Saccharomyces cerevisiae ADCDR1 expressing Candida albicans CDR1 efflux pump in YNPG medium containing 1 mg/ml […] after 24 hrs by microdilution method; type: functional; details: ADCDR1, 24 h
# [4] = tested on: Saccharomyces cerevisiae; test: Antifungal activity against Saccharomyces cerevisiae ADCDR2 expressing Candida albicans CDR2 efflux pump in YNPG medium containing 1 mg/ml […] after 24 hrs by microdilution method; type: functional; details: ADCDR2, 24 h
# [5] = tested on: Saccharomyces cerevisiae; test: Antifungal activity against Saccharomyces cerevisiae ADMDR1 expressing Candida albicans MDR1 efflux pump in YNPG medium containing 1 mg/ml […] after 24 hrs by microdilution method; type: functional; details: ADMDR1, 24 h
# [6] = tested on: Candida albicans; test: Antifungal activity against wild type Candida albicans 10261 in RPMI-1640 buffered medium after 24 hrs by microdilution method; type: functional; details: Candida albicans, 10261, 24 h; read-out: MIC
# How it was run: (§1)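 C. albicans cells were grown in 2% glucose, 1% yeast extract, 1% Bacto peptone medium before testing. […] CARE-2 fingerprinting confirmed that each pair is a single strain.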
# [7] = tested on: Candida albicans; test: Antifungal activity against fluconazole sensitive Candida albicans isolate Gu4 in RPMI-1640 buffered medium after 24 hrs by microdilution method; type: functional; details: Candida albicans, isolate Gu4, 24 h; read-out: MIC; how it was run: as §1
# [8] = tested on: Candida albicans; test: Antifungal activity against fluconazole resistant Candida albicans isolate Gu5 overexpressing CDR1 and CDR2 in RPMI-1640 buffered medium after 24 hrs by microdilution method; type: functional; details: isolate Gu5, 24 h
# How it was run: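 C. albicans cells were grown in 2% glucose, 1% yeast extract, 1% Bacto peptone medium before testing. CARE-2 fingerprinting confirmed that each pair is a single strain.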
# [9] = tested on: Candida albicans; test: Antifungal activity against fluconazole sensitive Candida albicans isolate B3 in RPMI-1640 buffered medium after 24 hrs by microdilution method; type: functional; details: Candida albicans, isolate B3, 24 h; read-out: MIC; how it was run: as §1
# [10] = tested on: Candida albicans; test: Antifungal activity against fluconazole resistant Candida albicans isolate B4 overexpressing MDR1 in RPMI-1640 buffered medium after 24 hrs by microdilution method; type: functional; details: Candida albicans, isolate B4, 24 h; read-out: MIC; how it was run: as §1
# [11] = tested on: Saccharomyces cerevisiae; test: Drug uptake in Saccharomyces cerevisiae AD12345678 at 200 uM pretreated for 10 mins measured after 60 mins by fluorescamine staining; type: ADME, organism-based; details: in vivo, 1 h
# [12] = tested on: Saccharomyces cerevisiae; test: Drug uptake in Saccharomyces cerevisiae ADCDR1 expressing Candida albicans CDR1 efflux pump at 200 uM pretreated for 10 mins measured after 60 mins by fluorescamine staining; type: ADME, organism-based; details: in vivo, 1 h
# [13] = tested on: Saccharomyces cerevisiae; test: Drug uptake in Saccharomyces cerevisiae ADCDR2 expressing Candida albicans CDR2 efflux pump at 200 uM pretreated for 10 mins measured after 60 mins by fluorescamine staining; type: ADME, organism-based; details: in vivo, 1 h
# [14] = tested on: Saccharomyces cerevisiae; test: Drug uptake in Saccharomyces cerevisiae ADMDR1 expressing Candida albicans MDR1 efflux pump at 200 uM pretreated for 10 mins measured after 60 mins by fluorescamine staining; type: ADME, organism-based; details: in vivo, 1 h
# [15] = tested on: Saccharomyces cerevisiae; test: Drug uptake in Saccharomyces cerevisiae AD12345678 at 200 uM pretreated for 10 mins measured after 60 mins by fluorescamine staining in presence of fluconazole; type: ADME, organism-based; details: in vivo, 1 h
# [16] = tested on: Saccharomyces cerevisiae; test: Drug uptake in Saccharomyces cerevisiae ADCDR1 at 200 uM pretreated for 10 mins measured after 60 mins by fluorescamine staining in presence of fluconazole; type: ADME, organism-based; details: in vivo, 1 h
# [17] = tested on: Saccharomyces cerevisiae; test: Drug uptake in Saccharomyces cerevisiae ADCDR2 at 200 uM pretreated for 10 mins measured after 60 mins by fluorescamine staining in presence of fluconazole; type: ADME, organism-based; details: in vivo, 1 h
# [18] = tested on: Saccharomyces cerevisiae; test: Drug uptake in Saccharomyces cerevisiae ADMDR1 at 50 uM pretreated for 10 mins measured after 60 mins by fluorescamine staining in presence of fluconazole; details: in vivo, 1 h
# [19] = tested on: Saccharomyces cerevisiae; test: Drug extrusion in Saccharomyces cerevisiae ADCDR1 expressing Candida albicans CDR1 efflux pump reenergized with glucose at pH 6.0 assessed as fluorescamine-compound conjugate level after 30 mins; type: ADME, organism-based; details: in vivo, pH 6, 0.5 h
# How it was run: (§2)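 Cells de-energized with 2-deoxy-D-glucose were loaded (200 µM, 60 min, pH 4.0), washed, and resuspended at OD660 1.0 in 50 mM phosphate pH 6.0 at 30°C. After 5-min preincubation, 10 mM glucose was added. Supernatants were sampled every 5 min and assayed with fluorescamine. Unloaded, identically treated cells gave the background control.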
# [20] = tested on: Saccharomyces cerevisiae; test: Drug extrusion in Saccharomyces cerevisiae ADCDR2 expressing Candida albicans CDR2 efflux pump reenergized with glucose at pH 6.0 assessed as fluorescamine-compound conjugate level after 30 mins; type: ADME, organism-based; details: in vivo, pH 6, 0.5 h; how it was run: as §2
# [21] = tested on: Saccharomyces cerevisiae; test: Antifungal activity against wild type Saccharomyces cerevisiae ATCC 9763 in YNBG medium containing 1 mg/ml […] after 24 hrs by microdilution method; type: functional; details: ATCC 9763, 24 h
# [22] = tested on: Saccharomyces cerevisiae; test: Antifungal activity against Saccharomyces cerevisiae AD12345678 in YNBG medium containing 1 mg/ml […] after 24 hrs by microdilution method; type: functional; details: AD12345678, 24 h
# [23] = tested on: Saccharomyces cerevisiae; test: Antifungal activity against Saccharomyces cerevisiae ADCDR1 expressing Candida albicans CDR1 efflux pump in YNBG medium containing 1 mg/ml […] after 24 hrs by microdilution method; type: functional; details: ADCDR1, 24 h
# [24] = tested on: Saccharomyces cerevisiae; test: Antifungal activity against Saccharomyces cerevisiae ADCDR2 expressing Candida albicans CDR2 efflux pump in YNBG medium containing 1 mg/ml […] after 24 hrs by microdilution method; type: functional; details: ADCDR2, 24 h
# [25] = tested on: Saccharomyces cerevisiae; test: Antifungal activity against Saccharomyces cerevisiae ADMDR1 expressing Candida albicans MDR1 efflux pump in YNBG medium containing 1 mg/ml […] after 24 hrs by microdilution method; type: functional; details: ADMDR1, 24 h
SMILES,MIC [1],MIC [2],MIC [3],MIC [4],MIC [5],MIC [6],MIC [7],MIC [8],MIC [9],MIC [10],Drug uptake [11],Drug uptake [12],Drug uptake [13],Drug uptake [14],other results
[N-]=[N+]=CC(=O)CC[C@H](N)C(=O)O [6-DIAZO-5-OXO-L-NORLEUCINE],0.5 µg/mL,0.5 µg/mL,0.125 µg/mL,0.25 µg/mL,0.5 µg/mL,4 µg/mL,4 µg/mL,1 µg/mL,4 µg/mL,4 µg/mL,2 nmol/min/mg,2.32 nmol/min/mg,2.25 nmol/min/mg,1.98 nmol/min/mg,–
C[C@H](N)C(=O)N[C@@H](C)C(=O)O (H-Ala-Ala-OH),–,–,–,–,–,–,–,–,–,–,2.58 nmol/min/mg,4.46 nmol/min/mg,4.08 nmol/min/mg,2.59 nmol/min/mg,Drug uptake [15]: 2.55 nmol/min/mg; Drug uptake [16]: 4.2 nmol/min/mg; Drug uptake [17]: 3.94 nmol/min/mg; Drug uptake [18]: 2.61 nmol/min/mg
N[C@H]1CCC[C@H]1C(=O)O,64 µg/mL,128 µg/mL,256 µg/mL,256 µg/mL,256 µg/mL,1 µg/mL,1 µg/mL,4 µg/mL,2 µg/mL,8 µg/mL,1.63 nmol/min/mg,2.11 nmol/min/mg,1.85 nmol/min/mg,1.67 nmol/min/mg,Activity [19]: 5 µM; Activity [20]: 5 µM; MIC [21]: 4 µg/mL; MIC [22]: 8 µg/mL; MIC [23]: 16 µg/mL; MIC [24]: 16 µg/mL; MIC [25]: 16 µg/mL
